Experimental data gathered from unrelated publications.
Compare with care: the assays were run in different laboratories.
Target: Casein kinase I isoform delta (CSNK1D, Homo sapiens, UniProt P48730)

| Structure (SMILES) | test | setting | remaining binding |
| --- | --- | --- | --- |
| c1cnn2ncc(-c3ccnc(N4CCC45COC5)n3)c2c1 | binding | 1 µM | 41% |
| O=C(c1ccc(Nc2nccc(-c3cc4ccccc4s3)n2)cc1)N1CCC(N2CCCC2)CC1 | binding, competition with immobilised ligand | 1 µM | 100% |
| C[C@@H]1CN(c2cc(-c3n[nH]c4ccc(OC5(C)CC5)cc34)ncn2)C[C@H](C)O1 | cell-free assay, competition with immobilised ligand | 0.1 µM | 80% |
| O=C(c1ccc(Nc2ncc(Cl)c(-c3cc4ccccc4s3)n2)cc1)N1CCC(N2CCCC2)CC1 | binding, competition with immobilised ligand | 1 µM | 100% |
| C[C@@H]1CCN(c2nccc(-c3cnn4ncccc34)n2)C1 | binding | 1 µM | 64% |
| CN(C)c1ncnc(-c2ccc3nc(Nc4cc(CN5CCN(C(=O)CC(F)(F)F)CC5)ccn4)[nH]c3c2)c1Cl | cell-free assay, competition with immobilised ligand | 1 µM | 83% |
| NC(=O)c1nc(Nc2ccccc2)sc1NC(=O)C1CCCCC1 | cell-free assay, competition with immobilised ligand | 10 µM | 6.8% |
| N#Cc1ccc(Nc2ccc3[nH]c(=O)[nH]c3c2)c(Cl)c1 | cell-free assay, competition with immobilised ligand | 1 µM | 100% |
| COc1cnc(Nc2cccc(S(N)(=O)=O)c2)nc1N1CCN(c2ccccc2)C(=O)C1 | binding, competition with immobilised ligand | 1 µM | 98% |
| CNC(=O)Nc1ccc2c(c1)[C@@]1(CC2)OC(=O)N(CC(=O)N(Cc2ccc(F)cc2)[C@@H](C)C(F)(F)F)C1=O | cell-free assay, competition with immobilised ligand | 1 µM | 100% |
| Cc1cnn2ncc(-c3ccnc(N(C)C)n3)c2c1 | binding | 1 µM | 69% |
| CNCc1ccccc1-c1csc([C@@H](C)Nc2nc(C)nc3cc(OC)c(OC)cc23)c1 | cell-free assay, competition with immobilised ligand | 1 µM | 82% |
| COC(=O)Nc1nc2ccc(C(=O)c3ccccc3)cc2[nH]1 | cell-free assay, competition with immobilised ligand | 10 µM | 36% |
| Cc1cnc(Nc2ccc(C(=O)N3CCC(N4CCCC4)CC3)cc2)nc1-c1cc2ccccc2s1 | binding, competition with immobilised ligand | 1 µM | 100% |
| CCN1CCN(Cc2ccc(C(=O)Nc3ccc(C)c(Oc4ccc5c(c4)CC(=O)N5)c3)cc2C(F)(F)F)CC1 | binding, competition with immobilised ligand | 1 µM | 88% |
| C[C@@H](c1ccc(-n2cnc3c(N)ncnc32)cc1)N1CCc2nn(C)c(Cc3ccccc3)c2C1=O | binding, competition with immobilised ligand | 0.1 µM | 76% |
| Cc1c(NC(=O)c2cc(C(N)=O)nc3cc(F)ccc23)c(C(F)(F)F)nn1Cc1ccc(C(C)(C)C)cc1 | cell-free assay, competition with immobilised ligand | 1 µM | 81% |
| O=C(NCC1CCOCC1)c1n[nH]cc1NC(=O)c1c(F)cccc1F | binding, competition with immobilised ligand | 1 µM | 77% |
| F[C@@H]1CCN(c2nccc(-c3cnn4ncccc34)n2)C1 | binding | 1 µM | 83% |
| c1cncc(-c2cccc(Nc3nccc(NC4CCCCC4)n3)c2)c1 | binding, competition with immobilised ligand | 10 µM | 55% |
| CN(c1nccc(-c2cnn3ncccc23)n1)C1CC1 | binding | 1 µM | 100% |
| COc1ncc2cc3ccccc3nc2c1C#N | cell-free assay, competition with immobilised ligand | 5 µM | 93% |
| CNC(=O)Nc1ccc2c(c1)CC[C@@]21OC(=O)N(CC(=O)N(Cc2ccc(F)cc2)[C@@H](C)C(F)(F)F)C1=O | cell-free assay, competition with immobilised ligand | 1 µM | 99% |
| CN(C)c1nccc(-c2cnc3ncccn23)n1 | binding | 1 µM | 57% |
